Each structure is given as a SMILES string. Like-named read-outs stand apart in the source and are kept apart here.

The values that follow come from article PMC4803553 (Endocrinology and Metabolism, 2016).

One data set can be described thus: Renal function. It counts as in vivo, human. Particulars: follow-up after DPP-4 inhibitor treatment, mean±SD; for Follow-up eGFR: MDRD equation. An outline of the steps: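 Fasting early-morning antecubital venous blood was taken from renal allograft recipients receiving a DPP-4 inhibitor. Creatinine was measured by the Jaffe method. eGFR was calculated with the Modification of Diet in Renal Disease study equation. Values are reported as mean±SD and were compared across inhibitor groups by one-way ANOVA with Scheffe post hoc tests.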

The test system of the next data set is hemoglobin A1c (HbA1c). It counts as in vivo, human. To be noted: mean±SD; for After treatment HbA1c: after 3 months of treatment, kidney transplant patients with diabetes; for Difference of HbA1c (ΔHbA1c): change from baseline to 3 months of treatment. The essentials: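 Renal allograft recipients with diabetes, all on cyclosporine-based triple maintenance therapy, started a DPP-4 inhibitor after transplant, at full or renally adjusted reduced dose (50 mg once daily). HbA1c was measured by immunoturbidimetry on an automated analyser and reported as NGSP %. Values at baseline and after 3 months of treatment were compared by paired t test; mean±SD.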

The conditions of data set [1]: cited from earlier work.

As for `N#C[C@@H]1CCCN1C(=O)CNC12CC3CC(CC(O)(C3)C1)C2` [Vildagliptin, vildagliptin], in the data set “Renal function”, the “Follow-up eGFR” value worked out at 58.21±17.76 mL/min/1.73 m^2 and the Follow-up creatinine turned out to be 1.41 ± 0.95 mg/dL. In the data set on hemoglobin A1c (HbA1c), the “After treatment HbA1c” value stood at 7.08±1.81% and the “Difference of HbA1c (ΔHbA1c)” value is reported as -0.38±1.03%. Also, in the data set on hemoglobin A1c (HbA1c) (listed as vildagliptin), the “Difference of HbA1c (ΔHbA1c)” value is given as “–0.38%±1.03%”.
Take `CC#CCn1c(N2CCC[C@@H](N)C2)nc2c1c(=O)n(Cc1nc(C)c3ccccc3n1)c(=O)n2C` [Linagliptin, linagliptin]: in data set [1], the “Eliminated in an unchanged form via the feces” value is given as 84.7% and the “Renal excretion, share of elimination” value is reported as 5.4%. Moreover, in the data set “Renal function”, the “Follow-up eGFR” value was determined as 62.82±18.74 mL/min/1.73 m^2 and the Follow-up creatinine stood at 1.25 ± 0.42 mg/dL. Moreover, in the data set on hemoglobin A1c (HbA1c), the “After treatment HbA1c” value is 6.79±0.63% and the “Difference of HbA1c (ΔHbA1c)” value is given as -1.40±1.34%.
In the case of `N[C@@H](CC(=O)N1CCn2c(nnc2C(F)(F)F)C1)Cc1cc(F)c(F)cc1F` [Sitagliptin, sitagliptin], in data set [1], the “Eliminated in an unchanged form in the urine” value is reported as 79%. In “Renal function”, the “Follow-up eGFR” value was found to be 61.03±16.50 mL/min/1.73 m^2 and the Follow-up creatinine was found to be 1.22 ± 0.82 mg/dL. In the data set with hemoglobin A1c (HbA1c), the “After treatment HbA1c” value worked out at 7.18±1.21% and the “Difference of HbA1c (ΔHbA1c)” value is recorded as -0.53±0.95%. Besides, in the data set on hemoglobin A1c (HbA1c) (listed as sitagliptin), the “Difference of HbA1c (ΔHbA1c)” value is recorded as “–0.53%±0.95%”.
